pEC50: −log10 of the molar value.
How the values were obtained:
[1] = Cytotoxicity against mouse Neuro2a cells after 48 hrs by MTT assay; type: functional; conditions: N2a, read-out: LC50 (the source's name)
Outline: (§1)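 Cells seeded at 6000/well in RPMI 1640 with 10% FBS. After 24 h, compound in DMSO, diluted in serum-free medium, was added (DMSO under 1% final). Viability was read by MTT reduction after 48 h, giving LC50.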

NCI-H460 = experiment: Cytotoxicity against human NCI-H460 cells after 48 hrs by MTT assay; type: functional; conditions: NCI-H460, 48 h, read-out: LC50 (the source's name); outline: as §1
Neuro2a = experiment: Inhibition of voltage-gated sodium channel in mouse Neuro2a cells after 22 hrs; type: cell-based
Artemia salina = experiment: Toxicity in Artemia salina after 24 hrs; type: organism-based; conditions: in vivo
Outline: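 About 15 hatched Artemia salina per well in roughly 5 mL of artificial seawater, with sample added in 50 µL EtOH. Held 24 h at 28 °C, then live and dead shrimp counted. Run in duplicate.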

[2] = Increase in calcium influx in Sprague-Dawley rat CGN measured every 6 seconds for 24 mins by FLIPR assay; type: functional
Outline: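 Cerebellar granule neurons from 8-day-old Sprague-Dawley rat cerebella were used at 10-13 days in culture. Cells were loaded 1 h at 37 °C with 4 µM fluo-3 AM and 0.04% pluronic acid in Locke's buffer (pH 7.4), washed, then read by FLIPR (488 nm excitation, 500-560 nm emission). Baseline was read every 3 s for 1 min, readings stayed at 3 s for 2 min after addition, then every 6 s, 24 min total. Response was AUC (trapezoid rule); EC50 came from a logistic fit.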

[3] = Cytotoxicity against Sprague-Dawley rat CGN assessed as LDH efflux after 2 hrs; conditions: CGN (primary cells from Sprague-Dawley rat), read-out: LC50
Outline: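 Primary cerebellar granule neurons from 8-day-old Sprague-Dawley rats in BME with 25 mM KCl, 10 µM cytosine arabinoside added after 18-24 h, used at 10-13 days in culture. Washed into Locke's buffer (pH 7.4, 1% DMSO) and exposed to compound (1-100 µM) for 2 h at 22 °C. LDH released to medium assayed. Logistic fit of concentration-response; triplicate, repeated twice.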

[4] = Cytotoxicity against Sprague-Dawley rat CGN assessed as LDH efflux after 2 hrs in presence of tetrodotoxin; type: ADME

SMILES | CC50 [1] | CC50 (NCI-H460) | Activity (Neuro2a) | LC90 (Artemia salina) | pEC50 [2] | CC50 at 2 h [3] | Activity [4]
COc1c(C)cc(O)c2c1C[C@H]1[C@@]3(C)CC[C@H]4C(C)(C)[C@@H](O)CC[C@@]4(C)[C@H]3CC[C@]21C [FLABELLINOL] | 2000 nM | 9 µM | 2 µM |  |  |  | 
COC1=CC(C)=C2O[C@@]3(CC2(OO)C1=O)[C@@H](O)CC[C@@H]1[C@@]2(C)CC[C@H](O)C(C)(C)[C@@H]2CC[C@]13C (stereo partly specified) [STYPOHYDROPEROXIDE] | > 21000 nM | > 25 µM |  |  |  |  | 
Cc1cc(O)cc2c1O[C@]1(C)CC[C@@H]3[C@](C)(CC[C@H]4C(C)(C)[C@@H](O)CC[C@]34C)[C@H]1C2 | 2000 nM | 24 µM | 0.7 µM | 24 µM |  |  | 
C[C@H]1CC[C@@H]2[C@@]3(C)CC[C@H](O)C(C)(C)[C@@H]3CC[C@@]2(C)[C@]12Cc1c(O)c(O)cc(C=O)c1O2 |  |  |  |  | 4.00 |  | 
CC1=CC(=O)C2=C(C[C@H]3[C@@]4(C)CC[C@H]5C(C)(C)[C@@H](O)CC[C@@]5(C)[C@H]4CC[C@]23C)C1=O [FLABELLINONE] | 2000 nM | 14 µM | 7 µM |  |  |  | 
CC1=CC(=O)C(=O)C2=C1O[C@@]1(C2)[C@@H](C)CC[C@@H]2[C@@]3(C)CC[C@H](O)C(C)(C)C3CC[C@]21C (stereo partly specified) [STYPOLDIONE] |  |  |  |  | 4.56 | 37.4 µM | Active
